Measurements reported in paper PMC3064798 (Nucleic Acids Research, 2011).
Substitutions are numbered along the chain they refer to.

What was measured:
TaqFS polymerase = TaqFS polymerase (Thermus aquaticus, UniProt P19821, F667Y/G46D); assay: PEP; format: biochemical; conditions: for IC50 values (activity in words): TaqFS, Not Active = no visible +1 band in 377 gel image at 100 μM
Procedure, shortened: (§1)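 Polymerase end-point assay for single-base incorporation. 5 nM BODIPY-FL-labelled primer-1 was hybridised to 40 nM oligoTemplate-4, with the interrogation base complementary to dU. Absence of a +1 band on the 377 gel image at 100 μM counts as not active. IC50 was averaged from triplicates ± 1 SD. Incorporation bias is the analog IC50 divided by the natural-nucleotide (HOMedUTP) IC50.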

Therminator polymerase = target: T1, Therminator polymerase (Thermococcus sp., UniProt Q56366, A485L/D141A/E143A); assay: PEP; format: biochemical; conditions: for Incorporation bias (analog IC50/HOMedUTP IC50): Therminator
T1 sequence (Q56366 1-775 D141A/E143A/A485L): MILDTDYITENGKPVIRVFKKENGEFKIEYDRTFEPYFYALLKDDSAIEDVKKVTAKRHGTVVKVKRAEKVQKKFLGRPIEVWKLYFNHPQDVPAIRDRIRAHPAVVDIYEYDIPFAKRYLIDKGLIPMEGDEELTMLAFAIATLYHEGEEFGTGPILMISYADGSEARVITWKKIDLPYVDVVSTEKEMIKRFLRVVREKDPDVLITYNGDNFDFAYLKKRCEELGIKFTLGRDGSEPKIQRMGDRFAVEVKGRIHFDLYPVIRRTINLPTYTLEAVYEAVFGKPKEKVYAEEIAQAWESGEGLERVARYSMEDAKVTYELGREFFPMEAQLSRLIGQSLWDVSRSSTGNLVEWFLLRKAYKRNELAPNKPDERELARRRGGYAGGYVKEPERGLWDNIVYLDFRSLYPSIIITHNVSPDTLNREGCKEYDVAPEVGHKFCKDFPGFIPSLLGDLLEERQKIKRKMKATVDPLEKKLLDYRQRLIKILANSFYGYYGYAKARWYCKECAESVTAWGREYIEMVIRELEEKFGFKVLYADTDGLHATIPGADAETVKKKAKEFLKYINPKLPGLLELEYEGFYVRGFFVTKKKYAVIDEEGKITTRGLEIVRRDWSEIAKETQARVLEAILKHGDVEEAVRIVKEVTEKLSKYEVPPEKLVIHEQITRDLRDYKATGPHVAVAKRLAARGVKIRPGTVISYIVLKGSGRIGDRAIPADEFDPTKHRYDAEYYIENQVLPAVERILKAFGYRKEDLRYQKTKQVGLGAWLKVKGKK
Procedure, shortened: as §1

[1] = target: T2, Therminator II polymerase (Thermococcus sp., UniProt Q56366, A485L/D141A/E143A/Y409V); assay: PEP; format: biochemical; conditions: for Incorporation bias (analog IC50/HOMedUTP IC50): Therminator II
T2 sequence (Q56366 1-775 D141A/E143A/Y409V/A485L): T1 sequence (Q56366 1-775 D141A/E143A/A485L) with Y409V
Procedure, shortened: as §1

[2] = target: T3, DeepVent(exo^−) polymerase (Pyrococcus sp., UniProt Q51334, D141A/DEL493-1029/E143A); assay: PEP; format: biochemical; conditions: for Incorporation bias (analog IC50/HOMedUTP IC50): DeepVent(exo^−)
T3 sequence (Q51334 with tags, fused parts or gaps D141A/E143A/DEL493-1029): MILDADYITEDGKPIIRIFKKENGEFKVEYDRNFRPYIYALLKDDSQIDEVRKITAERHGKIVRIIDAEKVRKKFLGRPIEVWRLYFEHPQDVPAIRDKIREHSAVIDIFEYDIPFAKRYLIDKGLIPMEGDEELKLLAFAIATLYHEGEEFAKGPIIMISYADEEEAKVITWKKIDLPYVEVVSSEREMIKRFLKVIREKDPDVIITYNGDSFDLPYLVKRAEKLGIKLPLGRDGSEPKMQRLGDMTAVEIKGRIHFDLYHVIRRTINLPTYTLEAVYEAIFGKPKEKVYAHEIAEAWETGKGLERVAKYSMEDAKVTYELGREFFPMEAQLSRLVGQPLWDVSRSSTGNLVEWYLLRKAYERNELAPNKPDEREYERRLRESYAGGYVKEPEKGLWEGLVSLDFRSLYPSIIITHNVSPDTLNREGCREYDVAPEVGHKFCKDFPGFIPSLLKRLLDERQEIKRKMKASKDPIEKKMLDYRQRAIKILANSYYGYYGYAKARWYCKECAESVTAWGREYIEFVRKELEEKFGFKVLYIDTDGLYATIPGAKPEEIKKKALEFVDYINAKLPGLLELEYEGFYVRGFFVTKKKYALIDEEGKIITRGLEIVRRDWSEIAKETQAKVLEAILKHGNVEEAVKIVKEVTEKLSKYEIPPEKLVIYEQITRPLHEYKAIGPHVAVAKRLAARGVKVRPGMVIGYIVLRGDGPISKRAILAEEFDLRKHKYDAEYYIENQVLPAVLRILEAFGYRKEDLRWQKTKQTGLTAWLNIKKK
Procedure, shortened: as §1

[3] = Photochemical cleavage studies; format: physicochemical; conditions: for DT50 values (time at which 50% of 2-nitrobenzyl groups were photochemically cleaved): 365 nm UV, incorporated in primer-1/oligoTemplate-4; for DT50 in sodium azide compared with the FBD solution: 50 mM sodium azide vs FBD; for DT50 faster than the parent dU.I analog: azide solution
Procedure, shortened: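 Analogs (100 nM final) were incorporated as in PEP on BODIPY-FL primer-1/oligoTemplate-4 (10 nM/80 nM). Reactions were quenched in FBD solution (20% formamide, 10 mM Na2EDTA pH 8.0, Blue Dextran) or 50 mM sodium azide. Samples were irradiated at 365 nm for various times, then iced, mixed with formamide stop solution and run on an AB 377 sequencer. DT50 is the time for 50% cleavage, from triplicates ± 1 SD.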

Sequence of TaqFS polymerase (P19821 whole entry G46D/F667Y): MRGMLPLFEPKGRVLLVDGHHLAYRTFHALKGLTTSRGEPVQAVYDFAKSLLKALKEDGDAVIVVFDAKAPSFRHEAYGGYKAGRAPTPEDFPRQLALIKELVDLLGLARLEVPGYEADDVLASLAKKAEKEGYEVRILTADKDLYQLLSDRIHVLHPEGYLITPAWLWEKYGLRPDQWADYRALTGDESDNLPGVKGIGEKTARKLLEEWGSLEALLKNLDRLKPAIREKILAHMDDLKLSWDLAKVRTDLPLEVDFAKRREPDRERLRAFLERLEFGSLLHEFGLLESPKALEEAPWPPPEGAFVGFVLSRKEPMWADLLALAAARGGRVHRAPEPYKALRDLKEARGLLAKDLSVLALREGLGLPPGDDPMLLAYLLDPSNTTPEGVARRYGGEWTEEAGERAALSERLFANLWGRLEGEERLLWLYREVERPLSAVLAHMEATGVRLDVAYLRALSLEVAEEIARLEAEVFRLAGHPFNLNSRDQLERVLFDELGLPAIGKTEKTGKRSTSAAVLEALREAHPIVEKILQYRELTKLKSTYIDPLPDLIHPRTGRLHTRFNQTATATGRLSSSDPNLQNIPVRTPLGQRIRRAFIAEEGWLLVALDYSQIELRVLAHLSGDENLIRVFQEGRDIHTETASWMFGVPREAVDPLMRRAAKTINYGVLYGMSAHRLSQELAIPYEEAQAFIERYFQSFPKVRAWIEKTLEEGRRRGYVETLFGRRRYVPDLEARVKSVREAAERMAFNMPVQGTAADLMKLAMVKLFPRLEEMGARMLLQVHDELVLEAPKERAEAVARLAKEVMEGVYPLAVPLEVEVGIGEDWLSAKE

Structure (SMILES)	IC50 values (activity in words) (TaqFS polymerase)	Incorporation bias (analog IC50/HOMedUTP IC50) (Therminator polymerase)	IC50 [1]	Incorporation bias (analog IC50/HOMedUTP IC50) [1]	IC50 [2]	Incorporation bias (analog IC50/HOMedUTP IC50) [2]	DT50 values (time at which 50% of 2-nitrobenzyl groups were photochemically cleaved) ([3]; 50 mM NaN3)	DT50 in sodium azide compared with the FBD solution [3]	DT50 values (time at which 50% of 2-nitrobenzyl groups were photochemically cleaved) ([3]; FBD solution)	DT50 faster than the parent dU.I analog [3]	IC50 (TaqFS polymerase)	IC50 (Therminator polymerase)
CC(C)C(OCc1cn([C@H]2C[C@H](O)[C@@H](COP(=O)(O)OP(=O)(O)OP(=O)(O)O)O2)c(=O)[nH]c1=O)c1ccccc1[N+](=O)[O-] (mixture of isomers) [dU.III, 5-[1-(2-Nitrophenyl)-2-methyl-propyloxy]methyl-2'-deoxyuridine-5’-triphosphate]	none of the Family A polymerases showed any activity	1.4	0.14 ± 0.01 µM	20	0.22 ± 0.02 µM	80	2.4 ± 0.2 s	approximately three-fold lower	8.8 ± 0.8 s	33-60%	–	–
CC(OCc1cn([C@H]2C[C@H](O)[C@@H](COP(=O)(O)OP(=O)(O)OP(=O)(O)O)O2)c(=O)[nH]c1=O)c1ccccc1[N+](=O)[O-] (mixture of isomers) [dU.II, 5-[1-(2-Nitrophenyl)ethyloxy]methyl-2'-deoxyuridine-5’-triphosphate]	no activity at all	1.0	0.014 ± 0.001 µM	1.9	0.017 ± 0.001 µM	6.3	2.0 ± 0.1 s	approximately three-fold lower	7.4 ± 1.2 s	33-60%	–	–
O=c1[nH]c(=O)n([C@H]2C[C@H](O)[C@@H](COP(=O)(O)OP(=O)(O)OP(=O)(O)O)O2)cc1COCc1ccccc1[N+](=O)[O-] [dU.I, 5-(2-Nitrobenzyloxy)methyl-2'-deoxyuridine-5’-triphosphate]	–	1.1	0.0057 ± 0.0004 µM	0.8	0.0049 ± 0.001 µM	1.8	3.2 ± 0.1 s	approximately three-fold lower	8.7 ± 0.9 s	–	25 µM	0.0018 ± 0.0001 µM
